Assay results from different studies.
Protocols differ between the studies behind these lines. Converted amounts (≈) assume the structure as drawn.

With `O=C(Nc1ccc(Cl)cc1)Nc1ccc(-c2cn(Cc3ccc(Cl)cc3)nn2)cc1` the viability was 88.1% (NCI-H1299; cell growth or viability, CCK-8; 50 µM, 72 h).
For `Nc1nn2c(-c3ccco3)cc(-c3ccc(OCc4ccccc4)cc3)nc2c1N=Nc1ccc(F)cc1`, the MBC was 62.5 µg/mL (≈ 124 µM) (Enterobacter cloacae; microbial killing; ATCC23355).
The viability of `O=C(NCc1cn(Cc2ccc(Br)cc2)nn1)Nc1ccccc1Br` is reported as 89.2% (NCI-H1299; cell growth or viability, CCK-8; 50 µM, 72 h).
`COc1ccc(NC(=O)Nc2cccc(-c3cn(Cc4ccc(C)cc4)nn3)c2)cc1` has a viability of 156% (NCI-H1299; cell growth or viability, CCK-8; 50 µM, 72 h).
For `O=C(Nc1ccc(Cl)cc1)Nc1cccc(-c2cn(Cc3ccc(Cl)cc3)nn2)c1`, the viability was 76.3% (NCI-H1299; cell growth or viability, CCK-8; 50 µM, 72 h).
With `CN(C)CCNC(=O)c1ccc(-c2nc3ccc4[nH]ncc4c3c3c2CCCCC3)cc1` the GI50 was 4120 nM (22Rv1; cell growth or viability; 72 h).
The MBC of `Cc1ccc(N=Nc2c(N)nn3c(-c4ccc(C)cc4)cc(-c4ccc(OCc5ccccc5)cc4)nc23)cc1` is reported as 62.5 µg/mL (≈ 119 µM) (Enterobacter cloacae; microbial killing; ATCC23355).
`Cc1ccc2[nH]nc(-c3nnc(Nc4ccc(O)cc4)s3)c2c1` gave an MIC of 62.8 µg/mL (≈ 194 µM) (Serratia marcescens; microbial growth; ATCC8100).
`COc1ccc(NC(=O)Nc2ccc(-c3cn(Cc4ccc(Cl)cc4)nn3)cc2)cc1` has a viability of 97.9% (NCI-H1299; cell growth or viability, CCK-8; 50 µM, 72 h).
`Cc1ccc2[nH]nc(-c3nnc(Nc4ccc(Br)cc4)s3)c2c1` has an MIC of 257 µg/mL (≈ 664 µM) (Serratia marcescens; microbial growth; ATCC8100).
`O=C(Nc1ccc(Cl)cc1)Nc1cccc(-c2cn(Cc3cccc(Br)c3)nn2)c1` has a viability of 94.7% (NCI-H1299; cell growth or viability, CCK-8; 50 µM, 72 h).
For `COc1ccc(N=Nc2c(N)nn3c(-c4ccc(C)cc4)cc(-c4ccc(OCc5ccccc5)cc4)nc23)cc1`, the MBC was 125 µg/mL (≈ 231 µM) (Enterobacter cloacae; microbial killing; ATCC23355).
`O=C(Nc1ccc(-c2cn(Cc3ccc(Cl)cc3)nn2)cc1)Nc1ccccc1Br` has a viability of 109% (NCI-H1299; cell growth or viability, CCK-8; 50 µM, 72 h).
The GI50 of `Cc1n[nH]c2ccc3nc(-c4ccc(C(=O)NCCN(C)C)cc4)c4c(c3c12)CCCC4` is reported as 1780 nM (22Rv1; cell growth or viability; 72 h).
For `COc1ccc(NC(=O)NCc2cn(Cc3ccc(Cl)cc3)nn2)cc1`, the viability was 79.3% (NCI-H1299; cell growth or viability, CCK-8; 50 µM, 72 h).
With `Cc1ccc(-c2cc(-c3ccc(OCc4ccccc4)cc3)nc3c(N=Nc4ccc(F)cc4)c(N)nn23)cc1` the MBC was 125 µg/mL (≈ 236 µM) (Enterobacter cloacae; microbial killing; ATCC23355).
The viability of `COc1ccc(NC(=O)Nc2ccc(-c3cn(Cc4ccc(C)cc4)nn3)cc2)cc1` is reported as 104% (NCI-H1299; cell growth or viability, CCK-8; 50 µM, 72 h).
For `Cc1ccc(N=Nc2c(N)nn3c(-c4ccc(Cl)cc4Cl)cc(-c4ccc(OCc5ccccc5)cc4)nc23)cc1`, the MBC was 62.5 µg/mL (≈ 108 µM) (Enterobacter cloacae; microbial killing; ATCC23355).
